Experimental data reported in ChEMBL document CHEMBL2203272, “New fluorescent bile acids: synthesis, chemical characterization, and disastereoselective uptake by Caco-2 cells of 3-deoxy 3-NBD-amino deoxycholic and ursodeoxycholic acid” (Bioorg Med Chem, 2012).

Columns and labels:
Caco-2 [1] = assay: Cellular uptake in human Caco2 cells at 4 to 37 degC after 20 mins by fluorescence assay; format: ADME, cell-based; details: caco-2, 20 min
Procedure, shortened: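 Uptake into 21-d Caco-2 monolayers over 20 min at 37°C and 4°C, in KRB pH 7.4 with 0.1% DMSO. Monolayers washed with ice-cold KRB and solubilised in 1% Triton X-100. Fluorescence read at ex 485/em 520 nm with BCA protein normalisation. Active part taken as the 37°C minus 4°C difference; n = 3.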

Caco-2 [2] = assay: Cellular uptake in human Caco2 cells at 10 uM at 4 to 37 degC after 90 mins by fluorescence assay; format: ADME, cell-based; details: caco-2, 1.5 h
Procedure, shortened: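 Caco-2 grown 21 d on 24-well plates as polarised monolayers; compound at 10 μM in bicarbonated Krebs-Ringer buffer (HEPES, pH 7.4) with 0.1% DMSO, at 37°C or 4°C, sampled 5–90 min. Washed twice with ice-cold KRB, lysed in 1% Triton X-100, lysate fluorescence read at ex 485/em 520 nm, normalised to BCA protein. Active uptake = 37°C minus 4°C; mean ± SD, n = 3.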

Caco-2 [3] = assay: Cellular uptake in human Caco2 cells at 10 uM at 37 degC by fluorescence assay; format: ADME, cell-based; details: caco-2, 10 µM, TDE = time-dependent effect
Procedure, shortened: (§1)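 21-d polarised Caco-2 monolayers incubated with 10 μM in KRB (pH 7.4, 0.1% DMSO) at 37°C or 4°C. Sampled at 5, 10, 15, 30, 45, 60 and 90 min. Cells washed twice with ice-cold KRB and lysed in 1% Triton X-100. Lysate fluorescence read at ex 485/em 520 nm and normalised to BCA protein; mean ± SD, n = 3.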

Caco-2 [4] = assay: Cytotoxicity against human Caco2 cells assessed as cell viability at 1 to 100 uM up to 100 mins by MTT assay; format: cell-based; details: caco-2, 100 min
Procedure, shortened: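 Caco-2 monolayers exposed to 1–100 μM for up to 100 min; viability by MTT assay.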

[5] = Stability of the compound in MeCN/phosphate buffer assessed as compound remaining at pH 7.4 measured for 24 hrs by HPLC analysis; format: physicochemical; details: pH 7.4, 24 h
Procedure, shortened: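 Solution at 0.01 mg/ml (stock) in 2% MeCN/phosphate buffer pH 7.4, held at 37°C for 24 h and injected hourly. Analysed by C18 reversed-phase HPLC with MeCN/pH 2.5 phosphate buffer gradient, 1.0 ml/min, column 37°C, detection 346 nm; remaining compound followed by peak area.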

[6] = Cytotoxicity against human SKGT4 cells assessed as cell viability at 1 to 100 uM up to 24 hrs by MTT assay; format: cell-based; details: skgt4, 24 h
Procedure, shortened: (§2)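 HUH-7 and SKGT-4 cells exposed up to 100 μM for up to 24 h; viability by MTT assay.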

Huh-7 = assay: Cytotoxicity against human HuH7 cells assessed as cell viability at 1 to 100 uM up to 24 hrs by MTT assay; format: cell-based; details: huh-7, 24 h; procedure, shortened: as §2
Caco-2 [7] = assay: Cellular uptake in human Caco2 cells at 10 uM at 4 degC by fluorescence assay; format: ADME, cell-based; details: caco-2, 10 µM, TDE = time-dependent effect; procedure, shortened: as §1
Caco-2 [8] = assay: Cellular uptake in human Caco2 cells assessed as uptake rate measured per mg of protein at 1 to 100 uM at 4 to 37 degC after 20 mins by Eadie-Hofstee plot method; format: ADME, cell-based; details: caco-2, 20 min
Procedure, shortened: (§3)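 Caco-2 monolayers grown 21 d, exposed to 1–100 μM in bicarbonated Krebs-Ringer buffer (HEPES, pH 7.4, 0.1% DMSO) for 20 min at 37°C and 4°C. Washed twice with ice-cold KRB, lysed in 1% Triton X-100, fluorescence read at ex 485/em 520 nm and normalised to BCA protein. Active uptake = 37°C minus 4°C. Km/Vmax from Michaelis-Menten non-linear least squares fit, Eadie-Hofstee plot; n = 3.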

[9] = Cellular uptake in human Caco2 cells assessed as uptake rate at 1 to 100 uM at 4 to 37 degC after 20 mins by Eadie-Hofstee plot method; format: ADME, cell-based; details: Caco-2 cells; procedure, shortened: as §3

Drug uptake (Caco-2 [3]) | Stability [5] | Drug uptake (Caco-2 [7]) | Vmax (Caco-2 [8]) | Km at 20 min, up to 100 µM [9] | SMILES | Drug uptake (Caco-2 [1]) | Drug uptake (Caco-2 [2]) | Activity (Caco-2 [4]) | Activity [6] | Activity (Huh-7)
 |  |  |  |  | O=[N+]([O-])c1ccc(NC2CCCCC2)c2nonc12 | Dose-dependent effect | Active |  |  | 
tde | Stable | tde |  |  | C[C@H](CCC(=O)O)[C@H]1CC[C@H]2[C@@H]3[C@@H](O)C[C@@H]4C[C@@H](Nc5ccc([N+](=O)[O-])c6nonc56)CC[C@]4(C)[C@H]3CC[C@]12C |  |  | Non-toxic | Non-toxic | Non-toxic
tde |  | tde | 1.8 nmol/min/mg | 28.2 µM | C[C@H](CCC(=O)O)[C@H]1CC[C@H]2[C@@H]3CC[C@@H]4C[C@H](Nc5ccc([N+](=O)[O-])c6nonc56)CC[C@]4(C)[C@H]3C[C@H](O)[C@]12C | Dose-dependent effect |  | Non-toxic | Non-toxic | Non-toxic
